Test results published in ChEMBL document CHEMBL1122364, “Preparation of 2-amino-4(3H)-oxopyrimido[5,4-b] [1,4]thiazines (5-thiapterins) and their evaluation as cofactors for phenylalanine hydroxylase” (J Med Chem, 1983).

System: not listed separately
Test: Michaelis-Menten constant was determined for the compound

Row | Km [µM] | Structure (SMILES)
1 | 3 | Nc1nc(O)c2c(n1)NCC(c1ccccc1)N2 (stereo unspecified)
2 | 130 | Nc1nc(O)c2c(n1)NCCN2
3 | 40 | CC1CNc2nc(N)[nH]c(=O)c2N1 (stereo unspecified)

Target: T1, Phenylalanine-4-hydroxylase (Rattus norvegicus, UniProt P04176)
T1 sequence (P04176 whole entry): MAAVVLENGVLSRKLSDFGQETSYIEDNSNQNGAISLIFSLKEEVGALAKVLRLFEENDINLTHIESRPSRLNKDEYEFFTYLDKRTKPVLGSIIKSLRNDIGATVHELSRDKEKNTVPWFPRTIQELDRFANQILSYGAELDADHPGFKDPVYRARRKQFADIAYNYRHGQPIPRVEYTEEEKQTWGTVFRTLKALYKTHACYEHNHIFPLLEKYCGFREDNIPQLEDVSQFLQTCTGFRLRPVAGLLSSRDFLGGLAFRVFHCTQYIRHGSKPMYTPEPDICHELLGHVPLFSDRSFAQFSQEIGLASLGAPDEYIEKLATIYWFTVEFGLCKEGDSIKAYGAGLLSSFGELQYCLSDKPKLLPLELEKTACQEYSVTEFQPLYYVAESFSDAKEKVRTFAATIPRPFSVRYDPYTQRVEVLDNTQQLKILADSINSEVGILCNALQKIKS
Test: Tested for competitive binding inhibition against phenylalanine hydroxylase in rat liver
Method in brief: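 Initial rate of tyrosine formation followed at 25 °C as the rise in absorbance at 275 nm. The cofactor was 6-MePH₄ at 12.5–50 μM.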

Row | Structure (SMILES) | Ki [µM]
4 | Nc1nc(N)c(Sc2ccccc2)c(O)n1 | 4.7
5 | Nc1nc(O)c2c(n1)SCC(c1ccccc1)N2 (stereo unspecified) | 500
6 | Nc1nc(O)c2c(n1)NCCS2 | 85
7 | Nc1nc(O)c2c(n1)NCC(c1ccccc1)[S+]2[O-] (stereo unspecified) | 7

Further lines, results first:

Row | Ki [µM] | Structure (SMILES)
8 | 36 | CC1CNc2nc(N)[nH]c(=O)c2S1 (stereo unspecified)
9 | 400 | Nc1nc(O)c2c(n1)NCC[S+]2[O-] (stereo unspecified)
10 | 125 | CC1CNc2nc(N)nc(O)c2[S+]1[O-] (stereo unspecified)
11 | 0.2 | Nc1nc2c(c(=O)[nH]1)SC(c1ccccc1)CN2 (stereo unspecified)
